To fix the notation:
B1: tRNA (parent)
chain: GUUCCGUUGGCGUAAUGGUAACGCGUCUCCCUCCUAAGGAGAAGACUGCGGGUUCGAGUCCCGUACGGAACG

This sample holds only a part of the variants without activity.

Variants of B1 are the subject of the data set. Put plainly: yeast fitness relative to wild type (ratio to wild type); higher = fitter; tRNA-Arg(CCU), competitive growth, 37 C, YPD. Put shortly: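 Gene amplicons from the start population and from each of six end populations were read by 100-nucleotide paired-end sequencing. Those end populations came from pooled Saccharomyces cerevisiae strains carrying tRNA-Arg(CCU) gene variants at the native locus, competed in YPD at 37°C for 24 hours. Fitness relative to wild type was worked out from changes in genotype frequencies. Genotypes needed ≥ 100 starting reads, and estimates < 0.5 were set to 0.5.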
Consider GUUCCGUUGGAGUCAUGGUAACGCGUCUCCCUCAUAAGGAGAAGACUGCGGGUUCGAGUCCCGUACGGAACG [C11A A14C C34A], for which the yeast fitness came to 0.58. Turning to GUUCCGUUGGCGUAAUGGUAACGCAUCUCCCUCCUAAGGAGAAGACUGCGGGUUCGAGUAACAUACGGAACG [G25A C60A C61A G63A], the yeast fitness amounted to 0.75.

In the case of GUUCUGUUGGCGUAAUGCUAACGCGUCUCCCUCCUAAGGAGAAGACUGCGGGUUCGAGUCCCGUACGGAACG [C5U G18C], the yeast fitness stood at 0.721. Next, GUUCCGUUGGCGUAAUGGUAACGCGUCUUCCUCCUAAGGAGAAGACUGCGGGUUCGAGUUCCGUACGGAACG [C29U C60U]: 0.758; GUUCCGUUGGCGUAAUGGUGACGCGUCUCCCUCCUAAGGAGAAGACUGCGGGUUCGAUUCCCGUACGGAACG [A20G G58U]: 0.781; GUUCCGUUGGGGUAAUGGUAACGCGUUUCCCUCCUAAGGAGAAGACUGCGGGUUCGAGUCCCGUACGGAACG [C11G C27U]: 0.706. As to GUUCCGUUGGCGUAAUCGUAACGCGUCUCCCUCCUUAGGAGAAGACUCCGGGUCCGAGUACCGGACGGAACG [G17C A36U G48C U54C C60A U64G], the yeast fitness was no more than 0.5. Next, GUUCCGUUGGCGUAAUGGUAACGCGUUUCCCUCCUAAGGAGCAGACUGCGGGUUCGAGUCCCGUACGGAACG [C27U A42C]: 0.997; GUUCCGUUGGCGUAAUGGUAACGCGUCUCCGGCCUAAGGAGAAGACUGCGGGUUCGAGUCCCGUACGGAACG [C31G U32G]: 0.556. Next, GUUCCGUUGGUGUAAUGGUAACGCGUAUCCCUCCUAAGGAGAAGACUGCGCGUUCCAGUCCCGUACGGAACG [C11U C27A G51C G56C]: no more than 0.5. Take GUUCCGUUGGCAUAAUGGUACCGCGUCUCCCUCCUAAGGAGAAGACUGCGGGUUCGAGUCCCGUACGGAACG [G12A A21C]: the yeast fitness was found to be 0.643. Regarding GUUCCGUCGGCGUAAUGGUAUCGCGUCUCCCACCUAAGGAGAAGACUGCGGGUUGGAGCCCCGUACGGAACG [U8C A21U U32A C55G U59C], the yeast fitness was no more than 0.5. GUUCCGUUGGCGUAAUGGUAACGCGUCUCACUCCUAAGGAGGAGACUGCGGGUUCGAGUCCCGUACGGAACG [C30A A42G]: the yeast fitness was 0.809. On to GUUCCGUUGGCGUAAUGGUAACGCGUCUCCCUCUUAAGGAGAAGACUGCGGGUUCGAGUCCCGUAUGGAACG [C34U C66U], for which the yeast fitness was found to be 0.555. As for GUUCCGUUGGGGUAAUGGAAAGGCGUCUCCCUCCUAAGGAGAAGACUGCGGGUUCGAGACCCGUACGGAACG [C11G U19A C22G U59A], the yeast fitness is no more than 0.5.

Take GUUCCGUUGGCGUAAUGGUAACGCGUAUCCCUCGUAAAGAGAAGACUGCGGGUUCGAGUCCCCUACGGAACG [C27A C34G G38A G63C]: the yeast fitness was no more than 0.5. For the variant GUACCGUUGGCGUAAUGGUAUCGCGUCUCCCUCCUAAGGAGAAGACUGAGGGUUCGAGUCCCGUACGGAACG [U3A A21U C49A], the yeast fitness was no more than 0.5. As to GUUCCGUUGGCGUAAUGGUUACGCGUUUCACUGCUAAGGAGGAGACUGCGCGUUCGAGUCCCGUACGGAACG [A20U C27U C30A C33G A42G G51C], the yeast fitness is 0.583.

For the variant GUUCCGUUGGCGUAAAGGUAACGCGUCUCCCUCCUAAGGCGAAGACUGCGGGUUAGAGUCCCGUAAGGAACG [U16A A40C C55A C66A], the yeast fitness was no more than 0.5. As for GUUCCGUUGGCGUAAAGGUAACGCGUCUCCAUCCUAAGGAGAAGACUGCGGGUUCGAGUCCCGUACGGCACG [U16A C31A A69C], the yeast fitness was found to be 0.633.

Consider GGUCCGUUGGCGUAAUGGUAACGCGUCUCCCUCCUAAGAAGAAGACUGCGGGUUCGAGUCCCGUACGUAACG [U2G G39A G68U], for which the yeast fitness is no more than 0.5. As to GUUCCGUUGGCGUAAUGGUAACGCGUCUCUCUCCUAAGGAGAAGACUGCGGGUUUGAGUCCCGUAUGGAACG [C30U C55U C66U], the yeast fitness stood at 0.531. On to GUUCCGUUGGCGUAAUGGUAACGCGUCUCCAUCCUAAGGAGAAGACUGCGGGUUCGAGUCCUGUACGGAACG [C31A C62U], for which the yeast fitness was 0.944. For the variant GUUCCGUUGGCGUAAUGGUAACGCGUCUCCCUCCUUAGGAGAAGACUGCGGGUUCGAGUCCGAUACGGAACG [A36U C62G G63A], the yeast fitness was 0.569. In the case of GAUCCGUUGGCGUAAUGGUAACGCGUCUCCCACCUAAGGAGAAGACUGCGGGUUCGAGUCCCGUACAGAACG [U2A U32A G67A], the yeast fitness was no more than 0.5. For GUUCCGUUGGCGUAAUCGUGACGCGUCUCGCUCCUAAGGAGAAGACUGCGGGUUCGAGUCCCGUUCGGAACG [G17C A20G C30G A65U], the yeast fitness is no more than 0.5. For the variant GUUAAGUUGGCGUAAUGGUAACGCGUCUCCCUCAUAAGGAGAGGACUGCGGGUUCGAGUCCCGUACGGAACG [C4A C5A C34A A43G], the yeast fitness is no more than 0.5.

On to GUUCCGUUGGCGUGAUGGUAACGCGUCUCCCUGCUAAGGAGAAGACUGCGGGUUCGAGUCCCGUACGGAACG [A14G C33G], for which the yeast fitness was no more than 0.5. As for GUUCCGUUGGCGUAAUGGUAACGCGUCUCCCUCGUAAGGAGAAGACUGCGCGCUCGAGUCCCGUACGGAACG [C34G G51C U53C], the yeast fitness is 0.616. Next, GUUUCGUUGGCGUAAUGGUAACGAGUCUCCCUCCUAAGGAGAAGACUGCGGGUUCGAGACCCGUACGGAACG [C4U C24A U59A]: 0.65.

For GGUCCGUUGGCGUCAUGGUAACGCGUCUCCCUACUAAGGAGAAGAGUGCGGGUUCGAGUCCCGUACGGAACG [U2G A14C C33A C46G], the yeast fitness was no more than 0.5.

With GUUCCGUUGGCGUAAUGGUAACGCGUCUCCCUCCUAUGGAGAAGACUGCGGGUUCGAGUCUCGUACGGAGCG [A37U C61U A70G], the yeast fitness turned out to be 0.572.

As for GUUCCGUUGGCGUAAUGGUAACGCGUCCCCCACCUAAGGAGAAGACUGCGGGUUCGAGUCCCGUACGGAACG [U28C U32A], the yeast fitness was 0.754. Next, GUUCCGUUGGCGUAAUGGUAACGCCUCUCCCUCCUAAGGAGAAGACCGCGGGUUCGAGUCCCGUACGGAACG [G25C U47C]: 0.954; GUUCCGUUGGCGUAAUGGUAACGCGUCUCUCUCCUAAGGAGAAGACUGGGGGUACGAGUCCCGUACGGAACG [C30U C49G U54A]: no more than 0.5; GUUCCGUUGGCGUAAUGGUAUCGAGUCUCCCUCCUAAGGAGAAGACUGCGGGUUCGAGUCCCGUACGGAACG [A21U C24A]: 0.578.

With GUUACGUUGGGGUAAUGCUAACGCGUGUCCCUCCUAAGGAGAAGACUGCGGGUUCGAGUCCCGUACGGAACG [C4A C11G G18C C27G], the yeast fitness was no more than 0.5. Take GUCCCGUUGGCGUAAUGGUAACGCGUCUCCCGCCUAGGGAGAAGACUGCGGGUUCGAGUCCCGUACGGAACG [U3C U32G A37G]: the yeast fitness is no more than 0.5.

These data come from the RNAGym collection of RNA variant scans (doi:10.1126/science.aae0568).
